Data taken from ChEMBL document CHEMBL3244005, “Troponoids. 3. Synthesis and antiallergy activity of N-troponyloxamic acid esters” (J Med Chem, 1979).

Columns and labels:
Rattus norvegicus [1] = test: Antiallergic activity in Sprague-Dawley CD rat assessed as inhibition of passive anaphylaxis-induced hind paw edema at 100 mg/kg, po relative to control; assay type: functional; settings: for inhibition in vivo at 100 mg/kg: Rattus norvegicus, Sprague-Dawley CD, po
In short: (§1)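 Passive anaphylaxis (reaginic antibody) induced in rat hind paw: serum with reaginic antibody injected into left hind paw; antigen given intravenously 24 h later. Paw volume measured by mercury displacement; activity read as inhibition of paw edema versus controls. Test compounds given ip or po. Inhibition of 35% or more considered significant by Student's t test (p < 0.05).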

Rattus norvegicus [2] = test: Antiallergic activity in Sprague-Dawley CD rat assessed as inhibition of passive anaphylaxis-induced hind paw edema at 30 mg/kg, po relative to control; assay type: functional; settings: for inhibition in vivo at 30 mg/kg: Rattus norvegicus, Sprague-Dawley CD, po; in short: as §1
Rattus norvegicus [3] = test: Antiallergic activity in Sprague-Dawley CD rat assessed as inhibition of passive anaphylaxis-induced hind paw edema at 10 mg/kg, ip relative to control; assay type: functional; settings: Rattus norvegicus, Sprague-Dawley CD, ip, route intraperitoneal; in short: as §1
Rattus norvegicus [4] = test: Antiallergic activity in Sprague-Dawley CD rat assessed as inhibition of passive anaphylaxis-induced hind paw edema at 30 mg/kg, ip relative to control; assay type: functional; settings: Rattus norvegicus, Sprague-Dawley CD, ip, route intraperitoneal; in short: as §1
Serum = test: Drug metabolism in serum of Sprague-Dawley CD rat passive anaphylaxis model at 0.23 mmol/kg, iv; assay type: ADME, cell-free
In short: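 Rats given an iv bolus of 0.23 mmol/kg. Serum separated by centrifugation and stored frozen. Drug-derived material in serum quantified over time by UV measurement of 2-aminotropone. For 14C-labelled ester (label in ethyl group or oxalyl carbonyls), radioactivity counted in 0.2 mL serum after tissue-solubiliser digestion and scintillation fluid addition.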

Cavia porcellus [5] = organism: Cavia porcellus; test: Stimulation of guinea pig lung adenylate cyclase activity at 1 x 10^-4 M after 15 mins relative to control
Cavia porcellus [6] = organism: Cavia porcellus; test: Stimulation of guinea pig lung adenylate cyclase activity at 1 x 10^-3 M after 15 mins relative to control
In short: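 Guinea pig lung adenyl cyclase preparation, chosen because it carries negligible cyclic nucleotide phosphodiesterase activity. Enzyme activity was read as cyclic AMP formation in the presence of test agent and compared with untreated control.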

Rattus norvegicus [7] = test: Antiallergic activity in Sprague-Dawley CD rat assessed as inhibition of passive anaphylaxis-induced hind paw edema at 3 mg/kg, ip relative to control; assay type: functional; parameters: Activity: scale not given: the % may be the effect or the level left; settings: route intraperitoneal; in short: as §1
Rattus norvegicus [8] = test: Antiallergic activity in Sprague-Dawley CD rat passive anaphylaxis model assessed as hind paw edema volume at 10 mg/kg, ip relative to control; assay type: functional; settings: route intraperitoneal; in short: as §1
Rattus norvegicus [9] = test: Antiallergic activity in Sprague-Dawley CD rat passive anaphylaxis model assessed as hind paw edema volume at 30 mg/kg, po relative to control; assay type: functional; in short: as §1
Rattus norvegicus [10] = test: Drug metabolism in po dosed Sprague-Dawley CD rat passive anaphylaxis model assessed as 2-aminotropone level; assay type: ADME, organism-based; settings: in vivo
[11] = Inhibition of beef heart PDE assessed as cyclic AMP level; parameters: species or system Bos taurus
In short: (§2)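 PDE from beef heart or guinea pig lung assayed by earlier-described methods; protein measured by Lowry method. IC50 taken from a plot of percent inhibition vs log inhibitor concentration, as the concentration giving 50% reduction in reaction velocity relative to uninhibited controls.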

Rattus norvegicus [12] = test: Antiallergic activity in Sprague-Dawley CD rat passive anaphylaxis model assessed as hind paw edema volume at 3 mg/kg, ip relative to control; assay type: functional; settings: route intraperitoneal; in short: as §1
Rattus norvegicus [13] = test: Antiallergic activity in Sprague-Dawley CD rat assessed as inhibition of passive anaphylaxis-induced hind paw edema at 10 mg/kg, po relative to control; assay type: functional; in short: as §1
Rattus norvegicus [14] = test: Antiallergic activity in Sprague-Dawley CD rat passive anaphylaxis model assessed as hind paw edema volume at 10 mg/kg, po relative to control; assay type: functional; in short: as §1
Rattus norvegicus [15] = test: Antiallergic activity in Sprague-Dawley CD rat passive anaphylaxis model assessed as hind paw edema volume at 3 mg/kg, po relative to control; assay type: functional; in short: as §1
Rattus norvegicus [16] = test: Antiallergic activity in Sprague-Dawley CD rat assessed as inhibition of passive anaphylaxis-induced hind paw edema at 3 mg/kg, po relative to control; assay type: functional; in short: as §1
Rattus norvegicus [17] = test: Antiallergic activity in Sprague-Dawley CD rat passive anaphylaxis model assessed as hind paw edema volume at 1 mg/kg, ip relative to control; assay type: functional; settings: route intraperitoneal; in short: as §1
Rattus norvegicus [18] = test: Antiallergic activity in Sprague-Dawley CD rat assessed as inhibition of passive anaphylaxis-induced hind paw edema at 1 mg/kg, ip relative to control; assay type: functional; settings: route intraperitoneal; in short: as §1
[19] = Inhibition of guinea pig lung PDE assessed as cyclic AMP level; parameters: species or system Cavia porcellus; in short: as §2
[20] = Rattus norvegicus, Sprague-Dawley CD, po

SMILES	inhibition in vivo at 100 mg/kg (Rattus norvegicus [1]) [%]	inhibition in vivo at 30 mg/kg (Rattus norvegicus [2]) [%]	inhibition in vivo at 10 mg/kg (Rattus norvegicus [3]) [%]	inhibition in vivo at 30 mg/kg (Rattus norvegicus [4]) [%]	also measured
O=C(O)COC(=O)C(=O)Nc1cccccc1=O	50	45	66	93	
CC(C)(C)OC(=O)C(=O)Nc1cccccc1=O	82	47		79	
CCOC(=O)C(=O)Nc1ccccc(OC)c1=O	56	59	24	52	
O=C(Nc1cccccc1=O)C(=O)Oc1ccccc1	71	31	68	73	
CCOC(=O)C(=O)Nc1cc(OC)cccc1=O	53	31		8	
Nc1cccccc1=O					Drug metabolism (Serum): metabolite_detected
CCOC(=O)C(=O)Nc1ccccc(-c2ccccc2)c1=O	0		57	72	
CCOC(=O)C(=O)Nc1ccccc(NC)c1=O		0	73	83	
CNC[C@H](O)c1ccc(O)c(O)c1					Activity (Cavia porcellus [5]): 84%
CCOC(=O)C(=O)Nc1ccc(Cl)ccc1=O	25			27	
CCOC(=O)C(=O)Nc1cccc(OC)cc1=O	48	45	73	67	
CCOC(=O)C(=O)Nc1ccccc(O)c1=O	0		5	61	
CCCCCOC(=O)C(=O)Nc1cccccc1=O		12	61	57	
Cn1c(=O)c2[nH]cnc2n(C)c1=O					Activity (Cavia porcellus [6]): 5%
CCOC(=O)COC(=O)C(=O)Nc1cccccc1=O	64	31	69		
CCOC(=O)C(=O)Nc1ccc(NC(=O)C(=O)OCC)c(=O)cc1	76	61	93	84	
CCOC(=O)C(=O)Nc1ccccc(N(C)C(=O)C(=O)OCC)c1=O	0	6	26	51	

SMILES	inhibition in vivo at 100 mg/kg (Rattus norvegicus [1]) [%]	inhibition in vivo at 30 mg/kg (Rattus norvegicus [2]) [%]	inhibition in vivo at 10 mg/kg (Rattus norvegicus [3]) [%]	inhibition in vivo at 30 mg/kg (Rattus norvegicus [4]) [%]	also measured
O=C(O)C(=O)Nc1cccccc1=O [listing 1 of 2 here]					Activity (Cavia porcellus [5]): 2%
CCOC(=O)C(=O)Nc1ccccc(C)c1=O	34	6	40	60	
CCOC(=O)C(=O)Nc1ccccc(N(C)S(=O)(=O)c2ccc(C)cc2)c1=O	0	3		32	
O=C(O)C(=O)Nc1cccccc1=O [listing 2 of 2 here]	62		89	77	Activity (Rattus norvegicus [7]): 35%; inhibition (INH) (Rattus norvegicus [2]): 38%; Activity (Rattus norvegicus [8]): 0.12 mL; Activity (Rattus norvegicus [9]): 0.88 mL; Drug metabolism (Rattus norvegicus [10]): metabolite_detected; IC50 [11]: 4330 µM; Activity (Rattus norvegicus [12]): 0.75 mL; inhibition (INH) (Rattus norvegicus [13]): 38%; Activity (Rattus norvegicus [14]): 1.11 mL
CC(C)OC(=O)C(=O)Nc1cccccc1=O	72	63	76	96	
COc1cccc2c(=O)c(CO)coc12	83	53	70	98	inhibition in vivo at 3 mg/kg (Rattus norvegicus [7]; Rattus norvegicus, Sprague-Dawley CD, ip): 39%; Activity (Rattus norvegicus [8]): 0.32 mL; Activity (Rattus norvegicus [9]): 0.63 mL; Activity (Rattus norvegicus [15]): 1.13 mL; inhibition in vivo at 3 mg/kg (Rattus norvegicus [16]; [20]): 15%; Activity (Rattus norvegicus [12]): 0.68 mL; inhibition in vivo at 10 mg/kg (Rattus norvegicus [13]; [20]): 44%; Activity (Rattus norvegicus [14]): 0.74 mL; Activity (Rattus norvegicus [17]): 1 mL; inhibition in vivo at 1 mg/kg (Rattus norvegicus [18]): 14%
NC(CO)(CO)CO.O=C(O)C(=O)Nc1cccccc1=O					inhibition (INH) (Rattus norvegicus [1]): 73%; inhibition (INH) (Rattus norvegicus [2]): 32%; Activity (Rattus norvegicus [9]): 0.64 mL; Activity (Rattus norvegicus [15]): 0.83 mL; inhibition (INH) (Rattus norvegicus [16]): 13%; inhibition (INH) (Rattus norvegicus [13]): 7%; Activity (Rattus norvegicus [14]): 0.88 mL
O=C(O)c1cc(=O)c2c(OCC(O)COc3cccc4oc(C(=O)O)cc(=O)c34)cccc2o1 [CROMOLYN SODIUM]			62	77	
CCOC(=O)C(=O)Nc1c(Oc2ccccc2)ccccc1=O	20			0	
NNC(=O)C(=O)Nc1cccccc1=O	78	41	64	78	
CCOC(=O)C(=O)Nc1ccccc(Br)c1=O	0			52	
CCOC(=O)C(=O)Nc1ccccc(Oc2ccccc2)c1=O	9			16	
Cn1c(=O)c2nc[nH]c2n(C)c1=O [THEOPHYLLINE]					IC50 [11]: 515 µM; IC50 [19]: 1480 µM
COC(=O)C(=O)Nc1ccc(OC)c(=O)cc1				36	
CCOC(=O)C(=O)Nc1c(C)ccccc1=O	37	4		47	
CCOC(=O)C(=O)Nc1ccc(O)c(=O)cc1				10	
